“And” between values parts separate entries of the source, which are not always exact repeats. Identical values can stand only once.
Key:
Fibroblast = test: Multiplex assay against human fibroblast; assay type: toxicity, cell-based
Procedure, shortened: (§1)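 Live cells carried four stains from seeding: Hoechst33342, BioTracker Green Microtubule Cytoskeleton Dye, MitoTracker Red and Annexin V Alexa Fluor 680. They were imaged on a CQ1 microscope at 37°C and 5% CO2 after compound addition. Using CellPathfinder machine-learning gating, cells were split into Hoechst high-intensity objects or normal cells, normal cells into healthy, pyknosed or fragmented nuclei, and pyknosed cells into mitotic or apoptotic; tubulin, mitochondrial-mass and membrane-permeability phenotypes are per cents of healthy-nucleus cells.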

HEK-293T = test: Multiplex assay against HEK293T; assay type: toxicity, cell-based; conditions: human; procedure, shortened: as §1
[1] = 12 h, 1 µM, compound concentration 1 uM
[2] = 12 h, 10 µM, compound concentration 10 uM
[3] = 24 h, 1 µM, compound concentration 1 uM
[4] = 24 h, 10 µM, compound concentration 10 uM
[5] = 48 h, 1 µM, compound concentration 1 uM
[6] = 48 h, 10 µM, compound concentration 10 uM

SMILES: O=C1N=C(NCc2cccs2)S/C1=C\c1ccc2ncccc2c1
- Population Apoptotic (%) (Fibroblast; [1]): 15.79% and 17.07%
- Population Healthy Nuclei (%) (Fibroblast; [1]): 66.3% and 76.85%
- Population Hoechst High Intensity Objects (%) (Fibroblast; [1]): 0%
- Population Membrane Permeable-Phenotype (%) (Fibroblast; [1]): 3.28% and 1.28%
- Population Mitochondria Different-Phenotype (%) (Fibroblast; [1]): 4.92% and 6.41%
- Population Mitotic Cells (%) (Fibroblast; [1]): 84.21% and 82.93%
- Population Normal (%) (Fibroblast; [1]): 100%
- Population Pyknosed Nuclei (%) (Fibroblast; [1]): 20.65% and 20.2%
- Population Tubulin-Different-Phenotype (%) (Fibroblast; [1]): 6.56% and 12.82%
- Total Cell Count (Fibroblast; [1]): 184 and 203
- Population Apoptotic (%) (Fibroblast; [2]): 20.69% and 27.27%
- Population Healthy Nuclei (%) (Fibroblast; [2]): 61.15% and 75.14%
- Population Hoechst High Intensity Objects (%) (Fibroblast; [2]): 0%
- Population Membrane Permeable-Phenotype (%) (Fibroblast; [2]): 14.58% and 10.29%
- Population Mitochondria Different-Phenotype (%) (Fibroblast; [2]): 25% and 16.91%
- Population Mitotic Cells (%) (Fibroblast; [2]): 79.31% and 72.73%
- Population Normal (%) (Fibroblast; [2]): 100%
- Population Pyknosed Nuclei (%) (Fibroblast; [2]): 18.47% and 18.23%
- Population Tubulin-Different-Phenotype (%) (Fibroblast; [2]): 34.38% and 55.15%
- Total Cell Count (Fibroblast; [2]): 157 and 181
- Population Apoptotic (%) (Fibroblast; [3]): 14.29% and 17.86%
- Population Fragmented Nuclei (%) (Fibroblast; [3]): 10.34% and 5.09%
- Population Healthy Nuclei (%) (Fibroblast; [3]): 72.41% and 81.94%
- Population Hoechst High Intensity Objects (%) (Fibroblast; [3]): 0%
- Population Membrane Permeable-Phenotype (%) (Fibroblast; [3]): 4.08% and 3.39%
- Population Mitochondria Different-Phenotype (%) (Fibroblast; [3]): 5.44% and 3.39%
- Population Mitotic Cells (%) (Fibroblast; [3]): 85.71% and 82.14%
- Population Normal (%) (Fibroblast; [3]): 100%
- Population Pyknosed Nuclei (%) (Fibroblast; [3]): 17.24% and 12.96%
- Population Tubulin-Different-Phenotype (%) (Fibroblast; [3]): 7.48% and 19.77%
- Total Cell Count (Fibroblast; [3]): 203 and 216
- Population Apoptotic (%) (Fibroblast; [4]): 19.05% and 33.33%
- Population Fragmented Nuclei (%) (Fibroblast; [4]): 12.93% and 9.6%
- Population Healthy Nuclei (%) (Fibroblast; [4]): 72.79% and 76.84%
- Population Hoechst High Intensity Objects (%) (Fibroblast; [4]): 0%
- Population Membrane Permeable-Phenotype (%) (Fibroblast; [4]): 11.21% and 5.88%
- Population Mitochondria Different-Phenotype (%) (Fibroblast; [4]): 23.36% and 20.59%
- Population Mitotic Cells (%) (Fibroblast; [4]): 80.95% and 66.67%
- Population Normal (%) (Fibroblast; [4]): 100%
- Population Pyknosed Nuclei (%) (Fibroblast; [4]): 14.29% and 13.56%
- Population Tubulin-Different-Phenotype (%) (Fibroblast; [4]): 49.53% and 66.91%
- Total Cell Count (Fibroblast; [4]): 147 and 177
- Population Apoptotic (%) (Fibroblast; [5]): 14.81% and 21.05%
- Population Fragmented Nuclei (%) (Fibroblast; [5]): 8.85% and 4.11%
- Population Healthy Nuclei (%) (Fibroblast; [5]): 79.2% and 87.21%
- Population Hoechst High Intensity Objects (%) (Fibroblast; [5]): 0%
- Population Membrane Permeable-Phenotype (%) (Fibroblast; [5]): 1.12% and 4.19%
- Population Mitochondria Different-Phenotype (%) (Fibroblast; [5]): 8.38% and 5.76%
- Population Mitotic Cells (%) (Fibroblast; [5]): 85.19% and 78.95%
- Population Normal (%) (Fibroblast; [5]): 100%
- Population Pyknosed Nuclei (%) (Fibroblast; [5]): 11.95% and 8.68%
- Population Tubulin-Different-Phenotype (%) (Fibroblast; [5]): 6.7% and 19.37%
- Total Cell Count (Fibroblast; [5]): 226 and 219
- Population Apoptotic (%) (Fibroblast; [6]): 44.44% and 38.89%
- Population Fragmented Nuclei (%) (Fibroblast; [6]): 18.54% and 16.67%
- Population Healthy Nuclei (%) (Fibroblast; [6]): 75.5% and 74.24%
- Population Hoechst High Intensity Objects (%) (Fibroblast; [6]): 0%
- Population Membrane Permeable-Phenotype (%) (Fibroblast; [6]): 2.63% and 12.24%
- Population Mitochondria Different-Phenotype (%) (Fibroblast; [6]): 33.33% and 14.29%
- Population Mitotic Cells (%) (Fibroblast; [6]): 55.56% and 61.11%
- Population Normal (%) (Fibroblast; [6]): 100%
- Population Pyknosed Nuclei (%) (Fibroblast; [6]): 5.96% and 9.09%
- Population Tubulin-Different-Phenotype (%) (Fibroblast; [6]): 47.37% and 63.95%
- Total Cell Count (Fibroblast; [6]): 151 and 198
- Population Apoptotic (%) (HEK-293T; [1]): 11.2% and 8.04%
- Population Fragmented Nuclei (%) (HEK-293T; [1]): 4.18% and 2.19%
- Population Hoechst High Intensity Objects (%) (HEK-293T; [1]): 0%
- Population Membrane Permeable-Phenotype (%) (HEK-293T; [1]): 0%
- Population Mitochondria Different-Phenotype (%) (HEK-293T; [1]): 30.06% and 18.18%
- Population Mitotic Cells (%) (HEK-293T; [1]): 88.8% and 91.96%
- Population Normal (%) (HEK-293T; [1]): 100%
- Population Pyknosed Nuclei (%) (HEK-293T; [1]): 40.19% and 81.75%
- Total Cell Count (HEK-293T; [1]): 311 and 137
- Population Apoptotic (%) (HEK-293T; [2]): 10.71% and 8.85%
- Population Fragmented Nuclei (%) (HEK-293T; [2]): 2.55% and 5.49%
- Population Healthy Nuclei (%) (HEK-293T; [2]): 68.88% and 25.61%
- Population Hoechst High Intensity Objects (%) (HEK-293T; [2]): 0%
- Population Membrane Permeable-Phenotype (%) (HEK-293T; [2]): 1.48% and 0%
- Population Mitochondria Different-Phenotype (%) (HEK-293T; [2]): 19.26% and 9.52%
- Population Mitotic Cells (%) (HEK-293T; [2]): 89.29% and 91.15%
- Population Normal (%) (HEK-293T; [2]): 100%
- Population Pyknosed Nuclei (%) (HEK-293T; [2]): 28.57% and 68.9%
- Population Tubulin-Different-Phenotype (%) (HEK-293T; [2]): 25.93% and 59.52%
- Total Cell Count (HEK-293T; [2]): 392 and 164
- Population Apoptotic (%) (HEK-293T; [3]): 19.59% and 9.09%
- Population Fragmented Nuclei (%) (HEK-293T; [3]): 2.82% and 3.6%
- Population Healthy Nuclei (%) (HEK-293T; [3]): 74.35% and 33.09%
- Population Hoechst High Intensity Objects (%) (HEK-293T; [3]): 0%
- Population Membrane Permeable-Phenotype (%) (HEK-293T; [3]): 0.63% and 2.17%
- Population Mitochondria Different-Phenotype (%) (HEK-293T; [3]): 8.54% and 19.57%
- Population Mitotic Cells (%) (HEK-293T; [3]): 80.41% and 90.91%
- Population Normal (%) (HEK-293T; [3]): 100%

— ChEMBL document CHEMBL5724801, “EUbOPEN Chemogenomics Library - Multiplex” (2024)
